Shown are actives, neighbours in structure and some others; about 2.2% of the full set was active somewhere.
M5 antag: antagonists of human muscarinic M5 receptor (CHRM5); P08912; CHO-hM5 cells, Fluo-8 calcium fluorescence, ACh EC80; inhibition, % at 3 µM; AID 624040; 360,000 tested, 0.59% active;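 active means inhibition above a per-plate cutoff, the mean of that plate's test compounds plus 3 SD, cut at about 27% in these data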;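 further: 0% = acetylcholine EC80 with DMSO and 100% = DMSO without agonist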
Target sequence (P08912 whole entry, looked up): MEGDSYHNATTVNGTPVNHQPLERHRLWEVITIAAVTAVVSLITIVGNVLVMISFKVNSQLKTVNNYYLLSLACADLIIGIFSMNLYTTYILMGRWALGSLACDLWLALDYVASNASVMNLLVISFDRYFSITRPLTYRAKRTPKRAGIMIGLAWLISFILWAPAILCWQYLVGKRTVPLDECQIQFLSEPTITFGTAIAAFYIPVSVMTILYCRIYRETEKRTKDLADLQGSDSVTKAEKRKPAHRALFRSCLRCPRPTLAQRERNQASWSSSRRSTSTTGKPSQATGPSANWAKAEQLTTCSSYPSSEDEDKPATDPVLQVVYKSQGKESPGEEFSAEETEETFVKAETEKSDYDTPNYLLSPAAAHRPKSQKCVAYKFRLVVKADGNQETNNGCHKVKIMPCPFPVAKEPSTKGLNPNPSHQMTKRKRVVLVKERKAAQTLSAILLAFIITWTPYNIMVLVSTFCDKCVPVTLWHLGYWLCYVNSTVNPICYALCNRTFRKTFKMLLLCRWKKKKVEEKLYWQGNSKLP
CHRM1 antagonist: human CHRM1 antagonism | P11229 | CHO-K1 hM1, Fluo-8 calcium fluorescence, ACh EC80 antagonist | inhibition, % at 3 µM | 360,000 tested, 1.3% active | AID 588852;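 active means percent inhibition above its own plate's cutoff, namely the mean of that plate's compound wells plus 3 SD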;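 further: peak over basal fluorescence ratio during 140 s after agonist addition; 0% = ACh EC80 plus DMSO and 100% = DMSO alone without agonist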
CHRM5 PAM: CHRM5 positive allosteric modulation | P08912 | CHO-K1 hM5, Fluo-8 calcium, ACh EC20 PAM; 0% = ACh EC20, 100% = ACh EC100 | activation, % at 3 µM | 360,000 tested, 0.3% active | AID 624038;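 active means activation above the run cutoff, the mean activation of all test compounds plus 3 SD, cut at about 18% in these data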
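Assay system: CHO-K1 hM5 cells. Also added: acetylcholine at EC20 concentration, added after compound. Dosing: 3 µM, single dose. Times: compound preincubation 140 s before EC20 acetylcholine addition. Signal: Fluo-8 calcium fluorescence. Measure: % activation relative to EC20 and EC100 ACh responses. Repeats: singlicate, one well per test compound.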
M1 ag: activates human CHRM1 receptor | CHO-K1 hM1, Fluo-8 calcium fluorescence, agonist mode; 0% DMSO, 100% acetylcholine EC100 | activation, % at 3 µM | 360,000 tested, 0.33% active | AID 588814;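 active means activation above the run's mean compound activation plus 3 SD, cut at about 16% in these data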;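 further: peak over basal fluorescence ratio within a 140 s kinetic read after compound addition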
CHRM1 PAM: positive allosteric modulators of human M1 muscarinic receptor. P11229. CHO-K1 hM1, Fluo-8 calcium fluorescence, ACh EC20; 0% = ACh EC20, 100% = maximal ACh. activation, % at 3 µM. 360,000 tested, 0.088% active; in the data active means activation above about 19%, passing the limit was not always enough
CHRM5 agonist: CHRM5 agonism in calcium assay; CHO-K1 hM5 cells, Fluo-8 calcium fluorescence; 0% DMSO wells, 100% maximal acetylcholine response; activation, % at 3 µM; 360,000 tested, 0.19% active; AID 624037;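 active means activation above the run's mean over test compounds plus 3 SD, cut at about 23% in these data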;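 further: signal is peak over basal fluorescence ratio across the kinetic read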
Active calls of the source: *; . = no result given.

SMILES	M5 antag	CHRM1 antagonist	CHRM5 PAM	M1 ag	CHRM1 PAM	CHRM5 agonist
CN(C)CCC(Oc1ccccc1OCc1ccccc1)c1ccccc1 (configuration not stated)	27.8*	45.9*	-33.3	0.7	-20.6	-10.0
O=C(Nc1ccc2c(c1)OCCO2)C1CCCN(S(=O)(=O)c2cnc[nH]2)C1 (configuration not stated)	-13.6	-7.0	4.9	-0.4	3.6	-3.0
Cn1c(N2CCN(C(c3ccccc3)c3ccccc3)CC2)nc2ccccc21	7.6	32.3*	-6.7	-7.0	-20.1	-14.7
CC(C)N1CCN(c2ccncc2S(=O)(=O)N2CCCCC2)CC1	65.5*	97.5*	-20.1	-7.0	-28.9	-3.1
CCc1ccc([C@H]2[C@@H]3C(=O)C[C@@H]4C(=O)N(C5CCCCC5)C(=O)[C@@H]4[C@@H]3CN2S(=O)(=O)c2ccc(C)cc2)cc1	-3.6	4.5	-0.3	-1.6	-0.2	-1.3
Fc1ccc(-c2cc(C(F)(F)C(F)F)[nH]n2)cc1	12.6	14.1	-9.1	28.5*	-7.3	31.9*
CCCCCC(=O)Nc1cc(S(=O)(=O)N2CCOCC2)ccc1N1CCCC1	25.3	-0.3	30.1*	-4.3	18.4	1.6
COc1cccc(N2CC(C(=O)Nc3nnc(SCCC4OCCO4)s3)CC2=O)c1 (configuration not stated)	31.1*	-1.8	-8.6	-3.4	0.6	-4.2
CC(=O)c1ccc(NC(=S)NC(NC(=O)c2ccco2)C(Cl)(Cl)Cl)cc1 (configuration not stated)	4.4	-6.5	-10.6	16.9*	9.6	27.1*
CNc1n[nH]c(-c2ccccc2)n1	8.3	7.2	-5.2	-2.3	-2.5	1.3
C=CCNC(=O)c1c(N)n(-c2ccc3c(c2)OCO3)c2nc3ccccc3nc12	10.6	69.4*	-4.8	-12.0	-25.0	1.6
CCOC(=O)c1c(C)[nH]c(C(=O)OCCOc2ccccc2C)c1C	1.1	-2.6	-6.1	-9.8	5.2	-2.1
Nc1ccc2nc3c(=O)n(C4CCCCC4)c(=O)[nH]c3nc2c1	35.1*	29.5	-40.3	99.7*	-15.1	133.3*
C[C@@H]1CC[C@]2(C(=O)O[C@@H]3O[C@H](CO)[C@@H](O)[C@H](O)[C@H]3O)CC[C@]3(C)C(=CCC4[C@@]5(C)CC[C@H](O[C@@H]6OC[C@H](O)[C@H](O[C@@H]7O[C@H](CO)[C@@H](O)[C@H](O)[C@H]7O)[C@H]6O)C(C)(C)C5CC[C@]43C)C2[C@]1(C)O (some centres not stated)	8.0	-0.8	-1.6	-4.1	8.5	2.2
CSc1ccc(C2=CC(=O)C[C@H](c3ccc(Cl)cc3)C2)cc1	4.8	-8.8	8.8	-6.7	7.4	-0.3
CCN(CC)C(=S)SCC(=O)c1ccc(F)cc1	22.6	24.2*	-5.6	-1.0	-4.1	-7.8
COc1ccc(-c2csc(NC(=O)C3=NN(c4ccccc4)C(=O)CC3)n2)cc1	19.6	24.0*	-17.1	-6.3	-17.9	2.7
COc1ccc(CCNC(=S)N2CCN(S(=O)(=O)c3ccc(C)cc3)CC2)cc1	-3.2	-11.1	2.9	3.2	4.9	6.5
CCOC(=O)C1CCCN(C(=O)Cn2sc3nc(C)cc(C)c3c2=O)C1 (configuration not stated)	8.5	-11.1	-6.6	22.1*	4.6	8.0
Cc1cc2c(cc(C(=O)N3CCC(C(=O)N4CCCC4)CC3)n2Cc2c(F)cccc2Cl)o1	19.6	30.5*	-21.4	-0.8	-12.7	6.1
FC(F)(F)c1cc(CCN2CCNC[C@@H]2c2ccccc2)cc(C(F)(F)F)c1	8.6	9.4	2.4	-4.3	-3.4	1.5
CCCN(C#N)c1nc(NCC)nc(NC(C)C)n1	53.2*	-11.5	-0.6	-1.4	12.6	8.9
O=C(NCC1CCCO1)c1cccs1 (configuration not stated)	-6.0	-18.9	2.1	-2.8	18.9*	3.9
CCOc1cccc(C(=O)NC(=S)Nc2ccc(N3CCN(CC)CC3)cc2)c1	2.1	81.4*	-19.5	-15.6	-35.3	-10.5
O=C(NCC(=O)N(CC1CCCO1)C(C(=O)NC1CCCC1)c1cccnc1)c1ccco1 (configuration not stated)	-12.7	10.0	23.1*	-0.5	-5.7	8.2
SMILES	M5 antag	CHRM1 antagonist	CHRM5 PAM	M1 ag	CHRM1 PAM	CHRM5 agonist
Cc1noc(C)c1NC(=O)N(C)C[C@H]1Oc2ccc(NC(=O)C3CC3)cc2C(=O)N([C@H](C)CO)C[C@@H]1C	-0.6	4.4	3.1	-2.9	-4.4	1.6
Cc1ccccc1Cc1c(C)nc2nc(SCC(=O)NCCCN3CCCC3)nn2c1C	23.9	50.0*	-11.6	-11.4	-31.4	-7.7
COc1ccc(-c2csc(NC(=O)C3CCN(c4ncnc5sc(C)c(C)c45)CC3)n2)cc1OC	17.0	46.4*	-8.7	-3.0	-12.0	1.8
O=C(CSc1nnc(-c2cccnc2)o1)OC1CCCCC1	-4.9	-11.8	4.7	-3.2	6.2	-1.4
O=C(O)CNC(=O)c1ccccc1F	6.7	-1.9	-4.4	-0.5	5.8	-0.5
CCOCC(=O)N1CCCC(C(=O)OCC)C1 (configuration not stated)	-6.9	101.1*	5.3	0.2	-0.1	3.5
COC(=O)c1ccc(C(=O)OC)c(=O)[nH]1	2.5	-15.6	3.0	-2.3	11.6	-1.9
COc1ccc(CCC(C)NC2C3CC4CC(C3)CC2C4)cc1 (configuration not stated)	21.1	98.7*	-15.6	-7.4	-21.7	-7.6
CCOC(=O)C1CCCN(C(=O)/C(=C/c2ccco2)NC(=O)c2ccccc2)C1 (configuration not stated)	8.7	10.7	-7.6	48.2*	-12.1	11.1
COc1cc(/C=N/Nc2nc(Nc3ccccc3)nc(-n3nc(C)cc3C)n2)cc(OC)c1OC	19.3	25.9*	-12.9	-5.5	-17.8	0.8
COc1ccc(CC(=O)NC(=S)Nc2ccc(S(N)(=O)=O)cc2)cc1	10.6	0.3	-8.0	29.8*	-0.6	18.1
CC(C)(C)OC(=O)NCc1ccc(NC(=O)c2nc[nH]c2C(=O)NCCNC(=O)c2[nH]cnc2C(=O)Nc2ccc(CNC(=O)OC(C)(C)C)cc2)cc1	7.6	9.7	5.3	-2.6	-4.6	0.9
CN1C=CC=C/C1=C1\SC(=S)N(N)C1=O	4.0	-6.1	1.4	-6.7	3.9	-11.7
COc1ccc(Cl)cc1NC(=O)CN(C)C(=O)CCc1nc2ccccc2c(=O)[nH]1	-1.3	2.0	-5.1	-5.2	7.3	0.4
Oc1ccc(Cl)cc1CNCc1ccc(F)cc1	0.2	-4.9	4.2	18.4*	5.5	22.3
COc1ccc(CCN2CCCC(CN(C)Cc3cccc(OC)c3)C2)cc1 (configuration not stated)	11.9	3.3	-0.3	-8.3	-10.9	-17.1
COc1cccc(CNCc2ccc(OC)c3ccccc23)c1OC	30.6*	22.5	-17.9	-0.5	-9.1	8.7
O=C(Nc1ccc(F)cc1)c1cc2cc(Cl)ccc2[nH]1	31.2*	-0.7	-14.3	2.0	-1.7	1.7
